# Measurements reported in ChEMBL document CHEMBL4321840, “Start Selective and Rigidify: The Discovery Path toward a Next Generation of EGFR Tyrosine Kinase Inhibitors” (J Med Chem, 2019).
# Key:
# [1] = test system: BaF3; test: Cytotoxicity against mouse BAF3 cells incubated for 72 hrs by Celltiter-Glo luminescent cell viability assay; assay type: cell-based; conditions: BaF3, 72 h
# Method in brief: (§1)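 Mutant lines were made IL-3-independent; wt line grown on EGF without IL-3. EGFR-independent control cells carried GFP-only vector and were kept in IL-3. Seeded at 5x10³/100 µl, treated 72 h at 37 °C, viability read by CellTiter-Glo luminescence. Technical and biological triplicates. Geometric mean of ≥3 independent runs.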
# [2] = biological target: T1, Epidermal growth factor receptor (Homo sapiens, UniProt P00533, C797S/EX19DEL/T790M); test: Inhibition of phosphorylated EGFR del19/T790M/C797S triple mutant (unknown origin) expressed in mouse BaF3 cells incubated for 4 hrs by Alphascreen assay; assay type: cell-based
# [3] = Inhibition of EGFR del19/T790M/C797S triple mutant in mouse BAF3 cells assessed as reduction in cell proliferation incubated for 72 hrs by Celltiter-Glo luminescent cell viability assay; assay type: cell-based; conditions: BaF3, 72 h
# Method in brief: as §1, with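 “Murine Ba/F3 cells retrovirally transduced with GFP plus EGFR wt, del19 or del19/T790M/C797S, then puromycin-selected. Mutant” for “Mutant”, “runs. Selectivity ratio = wt IC50 / del19/T790M/C797S IC50.” for “runs.”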
# [4] = biological target: T1, Epidermal growth factor receptor; test: Inhibition of GST-fusion tagged EGFR del19/T790M/C797S triple mutant (unknown origin) (696 to 1022 residues) expressed in insect cells assessed as decrease in phosphorylation of ULight-poly-GT using poly-GT as substrate in presence of ATP
# [5] = Selectivity index, ratio of IC50 for antiproliferative activity against mouse BAF3 cells harboring wild type EGFR to IC50 for antiproliferative activity against mouse BAF3(transformed) cells harboring EGFR del19/T790M/C797S triple mutant incubated for 72 hrs by Celltiter-Glo luminescent cell viability assay; assay type: functional
# Method in brief: as §1, with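 “Murine Ba/F3 cells retrovirally transduced with GFP plus EGFR wt, del19 or del19/T790M/C797S, then puromycin-selected. Mutant” for “Mutant”, “runs. Selectivity ratio = wt IC50 / del19/T790M/C797S IC50.” for “runs.”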
# [6] = biological target: Epidermal growth factor receptor (Homo sapiens, UniProt P00533); test: Inhibition of human recombinant GST-tagged wild type EGFR expressed in baculovirus expression system assessed as decrease in phosphorylation of ULight-poly-GT using ULight-poly-GT as substrate incubated for 90 mins in presence of ATP by TR-FRET LANCE assay
# [7] = biological target: Epidermal growth factor receptor (Homo sapiens, UniProt P00533, C797S/L858R/T790M); test: Inhibition of GST-fusion tagged EGFR L858R/T790M/C797S triple mutant (unknown origin) (696 to 1022 residues) expressed in insect cells assessed as decrease in phosphorylation of ULight-poly-GT using poly-GT as substrate in presence of ATP
# [8] = species on record: Homo sapiens; test: Selectivity ratio of IC50 for inhibition of human recombinant GST-tagged wild type EGFR expressed in baculovirus expression system to IC50 for inhibition of GST-fusion tagged EGFR del19/T790M/C797S triple mutant (unknown origin) (696 to 1022 residues) expressed in insect cells
# Method in brief: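 TR-FRET kinase assays on ULight-poly-GT substrate (200 nM) with ATP 100 µM, final enzyme 1.5 nM (wt) or 15 nM (del746-750/T790M/C797S). Buffer was HEPES pH 7.3, MgCl2, EGTA, Tween 20, DTT. Reaction ran 90 min at room temperature and was stopped with EDTA plus Eu-anti-pTyr antibody, read after 60 min. Top concentration 100 µM with eleven fivefold dilutions in duplicate. IC50 from a 4-parameter logistic fit; ratio is wt IC50 over mutant IC50.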
# [9] = Volume of distribution in NMRI mouse at 10 mg/kg, po or 1 mg/kg, iv; assay type: ADME, organism-based; conditions: in vivo
# Method in brief: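 NMRI mice (n=3 per group) dosed orally at 10 mg/kg or intravenously at 1 mg/kg. Five plasma samples per mouse at set time points. Plasma protein precipitated with acetonitrile, compound quantified by LC-MS/MS against a calibration curve.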
# [10] = test system: A-431; test: Antiproliferative activity against human A431 cells harboring EGFR wild type incubated for 96 hrs by Celltiter-Glo luminescent cell viability assay; assay type: functional, cell-based; conditions: A-431, 96 h
# [11] = Apparent permeability of compound at pH 7.4 by LC-MS based PAMPA method; assay type: ADME
# Method in brief: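 PAMPA at pH 7.4. A microfilter disc coated with immobilized artificial phospholipid membrane layers separates donor and acceptor chambers. Compound concentrations in both chambers are followed over time by LC/MS and compared with the donor concentration before incubation.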
# [12] = Aqueous solubility of compound in McIlvaine buffer at 1 mg/ml at pH 6.8 by HPLC-DAD/UV analysis; assay type: physicochemical
# Method in brief: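 Solid compound dispensed at 1 mg/mL into aqueous McIlvaine buffer (pH 6.8). Reference sample dissolved in acetonitrile/water (1:1). Dissolved concentration quantified by HPLC-DAD/UV.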
# [13] = test system: PC-9; test: Antitumor activity against human PC9 cells harboring del19/T790M/C797S triple mutant xenografted in BomTac:NMRI-Foxn1nu mouse assessed as tumor growth inhibition at 10 mg/kg, po qd administered for 19 days relative to control; assay type: functional; conditions: PC-9, po, 456 h, read-out: TGI
# Method in brief: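 Female BomTac:NMRI-Foxn1nu mice, 6-8 weeks old, implanted s.c. with 5×10⁶ PC-9 del19/T790M/C797S cells. Randomized by tumor size on day 7 (N=8 per treated group, N=10 vehicle). […] Tumor size and body weight measured three times weekly. Tumor volumes compared by one-sided decreasing Mann–Whitney test.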
# [14] = test system: PC-9; test: Antiproliferative activity against human PC9 cells harboring EGFR del19/T790M/C797S triple mutant incubated for 96 hrs by Celltiter-Glo luminescent cell viability assay; assay type: functional, cell-based; conditions: PC-9, 96 h
# Method in brief: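 Cells plated in 96-well plates (A431 5000/well in DMEM + 10% FBS + sodium pyruvate; PC-9 del19/T790M/C797S 2000/well in RPMI + 10% FBS). Compound added 24 h after plating, then 96 h at 37°C, 5% CO2. Viability read by CellTiter-Glo luminescence, normalised to DMSO-treated cells, IC50 fitted. Technical and biological triplicates.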
# [15] = Inhibition of EGFR del19 mutant in mouse BAF3 cells incubated for 72 hrs by Celltiter-Glo luminescent cell viability assay; assay type: cell-based; conditions: BaF3, 72 h
# Method in brief: as §1, with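 “Murine Ba/F3 cells retrovirally transduced with GFP plus EGFR wt, del19 or del19/T790M/C797S, then puromycin-selected. Mutant” for “Mutant”, “runs. Selectivity ratio = wt IC50 / del19/T790M/C797S IC50.” for “runs.”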
# [16] = Protein binding in mouse plasma assessed as free fraction after 3 hrs by HPLC-MS/MS-based equilibrium dialysis method; assay type: ADME, cell-free
# Method in brief: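 Equilibrium dialysis of compound-spiked plasma against Soerensen buffer (pH 7.4) for 3 hours at 37°C. Compound levels in the plasma and buffer sides quantified by HPLC/MS-MS to give the bound and free fractions.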
# [17] = Protein binding in human plasma assessed as free fraction after 3 hrs by HPLC-MS/MS-based equilibrium dialysis method; assay type: ADME, cell-free
# Method in brief: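 Equilibrium dialysis: human plasma spiked with compound and dialyzed against Soerensen buffer (pH 7.4) for 3 h at 37 °C. Compound in plasma and buffer quantified by HPLC/MS-MS to calculate binding and free fraction.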
# [18] = Hepatic clearance in mouse cryopreserved hepatocytes at 1 uM measured after 240 mins by LC-MS/MS analysis relative to hepatic blood flow; assay type: ADME, cell-based, Hepatocyte; conditions: read-out: CLH
# Method in brief: (§2)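 Compound (1 µM) incubated with cryopreserved hepatocytes. Depletion followed over 240 min by LC/MS/MS quantitation. In vivo hepatic clearance predicted with the well-stirred model and expressed as percent of hepatic blood flow (%QH).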
# [19] = Hepatic clearance in human cryopreserved hepatocytes at 1 uM measured after 240 mins by LC-MS/MS analysis relative to hepatic blood flow; assay type: ADME, cell-based, Hepatocyte; conditions: read-out: CLH; method in brief: as §2
# Sequence of Epidermal growth factor receptor (Homo sapiens, UniProt P00533) (P00533 whole entry, the tested form may be a part): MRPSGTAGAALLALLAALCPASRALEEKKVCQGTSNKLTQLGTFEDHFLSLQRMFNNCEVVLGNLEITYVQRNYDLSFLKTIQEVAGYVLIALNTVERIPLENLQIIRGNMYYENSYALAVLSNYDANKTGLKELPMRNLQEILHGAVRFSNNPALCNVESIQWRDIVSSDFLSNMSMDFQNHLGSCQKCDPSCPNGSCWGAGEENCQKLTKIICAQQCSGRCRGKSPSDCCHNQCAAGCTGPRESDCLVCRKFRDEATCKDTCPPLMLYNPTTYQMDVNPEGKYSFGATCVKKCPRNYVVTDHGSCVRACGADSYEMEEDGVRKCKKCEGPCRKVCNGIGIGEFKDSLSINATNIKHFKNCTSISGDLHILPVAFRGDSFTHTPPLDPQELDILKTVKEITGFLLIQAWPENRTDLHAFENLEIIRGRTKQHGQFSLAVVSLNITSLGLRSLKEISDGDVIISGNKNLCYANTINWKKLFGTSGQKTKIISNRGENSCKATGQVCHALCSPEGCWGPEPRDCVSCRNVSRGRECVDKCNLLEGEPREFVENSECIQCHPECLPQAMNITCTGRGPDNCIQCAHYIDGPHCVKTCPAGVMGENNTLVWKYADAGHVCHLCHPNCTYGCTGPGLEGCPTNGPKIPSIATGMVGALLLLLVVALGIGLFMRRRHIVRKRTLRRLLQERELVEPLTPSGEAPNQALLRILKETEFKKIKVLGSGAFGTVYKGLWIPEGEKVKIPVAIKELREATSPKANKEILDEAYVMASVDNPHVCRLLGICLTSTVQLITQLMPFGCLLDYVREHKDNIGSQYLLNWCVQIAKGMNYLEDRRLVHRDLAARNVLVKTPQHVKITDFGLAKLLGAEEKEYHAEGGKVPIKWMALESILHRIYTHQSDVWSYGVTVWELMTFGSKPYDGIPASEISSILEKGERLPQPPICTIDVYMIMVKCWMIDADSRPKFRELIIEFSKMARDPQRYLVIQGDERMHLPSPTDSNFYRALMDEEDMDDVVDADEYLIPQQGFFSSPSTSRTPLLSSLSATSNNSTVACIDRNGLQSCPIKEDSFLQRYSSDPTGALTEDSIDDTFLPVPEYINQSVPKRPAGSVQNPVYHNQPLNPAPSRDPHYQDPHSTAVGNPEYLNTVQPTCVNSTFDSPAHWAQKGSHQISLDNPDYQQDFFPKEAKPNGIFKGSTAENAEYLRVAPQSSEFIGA
# T1 sequence (P00533 whole entry, looked up, stated change not applied): as the sequence (P00533 whole entry, the tested form may be a part) above
# Sequence of Epidermal growth factor receptor (Homo sapiens, UniProt P00533, C797S/L858R/T790M) (P00533 25-1210 T790M/C797S/L858R limits assumed): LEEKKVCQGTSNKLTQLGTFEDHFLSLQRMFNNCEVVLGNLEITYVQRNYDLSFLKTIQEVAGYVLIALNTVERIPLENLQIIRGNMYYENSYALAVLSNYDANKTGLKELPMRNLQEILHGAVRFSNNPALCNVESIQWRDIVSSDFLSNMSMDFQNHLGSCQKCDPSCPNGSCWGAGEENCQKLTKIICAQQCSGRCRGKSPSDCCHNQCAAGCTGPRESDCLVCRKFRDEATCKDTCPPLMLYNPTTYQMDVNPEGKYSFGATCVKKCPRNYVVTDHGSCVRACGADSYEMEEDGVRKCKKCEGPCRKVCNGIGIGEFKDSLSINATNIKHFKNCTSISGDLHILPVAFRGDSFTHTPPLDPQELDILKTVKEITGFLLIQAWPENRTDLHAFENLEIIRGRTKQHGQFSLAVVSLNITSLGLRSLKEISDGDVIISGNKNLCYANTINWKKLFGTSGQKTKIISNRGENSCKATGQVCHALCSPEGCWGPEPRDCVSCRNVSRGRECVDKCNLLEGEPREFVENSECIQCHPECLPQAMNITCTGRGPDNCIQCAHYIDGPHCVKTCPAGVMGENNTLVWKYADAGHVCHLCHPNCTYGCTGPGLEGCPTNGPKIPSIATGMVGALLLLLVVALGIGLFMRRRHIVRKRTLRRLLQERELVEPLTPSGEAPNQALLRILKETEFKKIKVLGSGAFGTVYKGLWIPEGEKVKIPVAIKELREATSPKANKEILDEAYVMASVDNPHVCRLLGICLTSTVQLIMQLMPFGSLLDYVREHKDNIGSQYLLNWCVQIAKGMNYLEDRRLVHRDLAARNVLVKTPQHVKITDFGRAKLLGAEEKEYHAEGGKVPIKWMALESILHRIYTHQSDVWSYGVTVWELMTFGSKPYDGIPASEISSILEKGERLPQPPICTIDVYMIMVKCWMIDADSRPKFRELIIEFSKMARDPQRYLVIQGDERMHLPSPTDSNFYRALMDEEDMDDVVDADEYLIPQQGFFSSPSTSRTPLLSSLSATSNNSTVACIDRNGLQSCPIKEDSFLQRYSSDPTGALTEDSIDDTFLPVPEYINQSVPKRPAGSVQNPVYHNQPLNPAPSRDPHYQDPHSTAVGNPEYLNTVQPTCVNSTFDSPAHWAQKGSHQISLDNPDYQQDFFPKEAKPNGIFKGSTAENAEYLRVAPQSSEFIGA
SMILES,IC50 [1],IC50 [2],IC50 [3],IC50 [4],Ratio IC50 [5],IC50 [6],further results
COc1ccncc1-c1cc(C(=O)/N=c2\[nH]c3ccccc3n2CC(C)(C)O)ccn1,990 nM,1 nM,51 nM,≤ 3 nM,,,
CC(C)(O)Cn1/c(=N/C(=O)c2ccnc(-c3cccnc3)c2)[nH]c2ccccc21,,,270 nM,,,,
Cn1ncc2c1OCCCCCN1/C(=N/C(=O)c3cc(F)nc-2c3)Nc2ccccc21,330 nM,1.2 nM,6 nM,,45,,
O=C1/N=C2\Nc3ccccc3N2CCCCCOc2ccccc2-c2cc1ccn2,1600 nM,3 nM,27 nM,,48,,
CC(C)(O)Cn1/c(=N/C(=O)c2cccc(-c3cccnc3)c2)[nH]c2ccccc21,,1400 nM,,173 nM,,> 100000 nM,IC50 [7]: 2700 nM
CC(C)(O)Cn1/c(=N/C(=O)c2ccnc(-c3ccccc3)c2)[nH]c2ccccc21,> 25000 nM,22 nM,150 nM,35 nM,,> 100000 nM,
CC(C)(O)Cn1/c(=N/C(=O)c2cc(F)cc(-c3cccnc3)c2)[nH]c2ccccc21,,790 nM,,250 nM,,> 100000 nM,Ratio IC50 [8]: > 400; IC50 [7]: 2100 nM
Cc1cc2cc(n1)-c1cnn(C)c1OCCC[C@@H](C)CN1/C(=N/C2=O)Nc2ccc(CN3CCN(C)CC3)cc21,1100 nM,,0.2 nM,,,,Vd [9]: 4.2 L/kg; IC50 [10]: 200 nM; Papp [11]: 5.3 ×10⁻⁶ cm/s; solubility [12]: 95 µg/mL; inhibition in vivo at 10 mg/kg [13]: 121%; IC50 [14]: 1.3 nM; IC50 [15]: 1 nM
Cc1cc2cc(n1)-c1cnn(C)c1OCCC[C@@H](C)CN1/C(=N/C2=O)Nc2ccccc21,1000 nM,0.8 nM,1 nM,,>1000,,"fraction unbound at 3 h [16]: < 0.3; fraction unbound at 3 h [17]: 0.5; hepatic extraction ratio at 4 h, 1 µM [18]: 0.47; Papp [11]: 0.2 ×10⁻⁶ cm/s; solubility [12]: < 0.1 µg/mL; hepatic extraction ratio at 4 h, 1 µM [19]: 0.12"
Cn1cc(-c2cc(C(=O)/N=c3\[nH]c4ccccc4n3CC(C)(C)O)ccn2)cn1,8900 nM,43 nM,333 nM,72 nM,,> 100000 nM,IC50 [7]: 519 nM
C=CC(=O)Nc1cc(Nc2nccc(-c3cn(C)c4ccccc34)n2)c(OC)cc1N(C)CCN(C)C [OSIMERTINIB],1100 nM,,780 nM,,,,fraction unbound at 3 h [16]: < 0.1; Papp [11]: 2.7 ×10⁻⁶ cm/s; solubility [12]: 86 µg/mL; IC50 [14]: > 1000 nM
Cc1cc2cc(n1)-c1cnn(C)c1OCCCCCN1/C(=N/C2=O)Nc2ccccc21,1700 nM,1 nM,5 nM,,460,,
